Measurements pooled from the literature.
Lines come from different studies, so protocols differ.

Cn1cc(Nc2nc(N)nc(-c3cccc(-n4ccc5cc(C6CC6)cc(F)c5c4=O)c3CO)n2)cn1 — half-life (human, plasma; oral, 300 mg, single dose, fasted, healthy volunteers): 9.7 h
Cc1ccc(C(=O)Nc2ccc(CN3CCN(C)CC3)c(C(F)(F)F)c2)cc1C#Cc1cnc2[nH]ncc2c1 — half-life (human, plasma; oral, 20 mg, healthy volunteers): 33.2 h
NS(=O)(=O)OC[C@@H]1C[C@@H](n2ccc3c(N[C@H]4CCc5ccccc54)ncnc32)C[C@@H]1O — half-life (human, plasma; intravenous, 35 mg/m², patients): 5.1 h
CNC(=O)n1ccc2cc(Oc3ccnc(NC(=O)c4ccc(C5CCN(CCO)CC5)cc4)c3)c(OCCOC)cc21 — half-life (human, plasma; oral, 35 mg, single dose, healthy volunteers): 21 h
O=[N+]([O-])c1ccc(-c2ccc(O)cc2)c2cccnc12 — Vd/F (male CD-1 mouse, plasma; oral, 5 mg/kg): 157 L/kg
NC(=S)NN=Cc1ncccc1N — half-life (human, plasma; oral, 100 mg): 1.5 h
COc1ccc([C@@H](O)c2cc(-c3ncnc4cc(N5CCOCC5)ccc34)c(F)cc2Cl)nn1 — half-life (human, plasma; oral, 400 mg, single dose, patients): 3.51 h
N#C[C@@]12C[C@@H]1[C@@H](n1cnc3c(N[C@@H](C4CCC4)C4CC4)nc(I)nc31)[C@H](O)[C@@H]2O — compound remaining (chemical stability; simulated intestinal fluid; 2 h): 97.8%
CC(C)n1c(Nc2cccnc2)nc2cnc(Nc3ccc(N4CCN(C)CC4)cc3)nc21 — half-life (male human, plasma; oral, 100 mg, single dose): 35.4 h
Cc1c(C(=O)O)ccc2c3n(nc12)[C@@H]1[C@H](C3)N(CC2CC2)[C@@]2(C(=O)Nc3cc(Cl)ccc32)[C@H]1c1cccc(Cl)c1F — Vd (female mouse, plasma; intravenous): 0.44 L/kg
